Active and inactive are the calls of the source. The rule behind the calls is not given here.
Tests used:
Tubulin (Homo sapiens) [1] = molecular target: T1, Tubulin (Homo sapiens) (UniProt P68371+Q9H4B7+P0DPH7+P68366+Q13509+Q71U36+P04350+Q3ZCM7+P07437+P68363+Q9BQE3+Q6PEY2+Q13885+Q9BVA1+Q9BUF5); test: Inhibition of [3H]colchicine binding to tubulin (unknown origin) at 5 uM relative to control; format: protein-complex assay
Tubulin (Homo sapiens) [2] = molecular target: T1, Tubulin (Homo sapiens); test: Inhibition of [3H]colchicine binding to tubulin (unknown origin) at 0.5 uM relative to control; format: protein-complex assay
Tubulin = test: Inhibition of tubulin assembly (unknown origin); format: protein-complex assay, Homo sapiens
MCF7 [3] = test: Antiproliferative activity against human MCF7 cells; format: functional, cell-based
MCF7 [4] = test: Antiproliferative activity against human MCF7 cells expressing TUBB3; format: functional, cell-based
[5] = Resistance ratio of EC50 for antiproliferative activity against human MCF7 cells expressing TUBB3 to EC50 for antiproliferative activity against human MCF7 cells; format: functional
In short: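 Resistance ratio: EC50 in MCF-7 cells overexpressing βIII-tubulin divided by EC50 in parental wild-type MCF-7 cells.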

MCF7 [6] = test: Potency index, ratio of EC50 of paclitaxel to EC50 of compound for antiproliferative activity against human MCF7 cells; format: functional
MCF7 [7] = test: Potency index, ratio of EC50 of paclitaxel to EC50 of compound for antiproliferative activity against human MCF7 cells expressing TUBB3; format: functional
OVCAR-8 [8] = test: Antiproliferative activity against human OVCAR-8 cells; format: functional, cell-based
NCI/ADR-RES [9] = test: Antiproliferative activity against human NCI/ADR-RES cells overexpressing Pgp; format: functional, cell-based
MCF7 [10] = test: Antitumor activity against human MCF7 cells expressing TUBB3 xenografted in athymic mouse assessed as reduction in tumor growth at 30 mg/kg administered twice in a week; format: functional, organism-based
In short: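 βIII-tubulin-overexpressing MCF-7 cells in Matrigel implanted into mammary fat pad #4 of 8-week-old female athymic mice. […] Tumor volumes measured over time and analysed by two-way repeated-measures ANOVA. Body weight change at day 41 analysed by one-way ANOVA. n = 7 control, 8 per treated group.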

[11] = Toxicity in athymic mouse xenografted with human MCF7 cells expressing TUBB3 assessed as effect on body weight at 30 mg/kg administered twice in a week; format: organism-based; details: in vivo
In short: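 MCF-7 TUBB3 cells (10^7 in 100 uL Matrigel) implanted into mammary fat pad #4 of 8-week-old female athymic mice. Dosing was 30 mg/kg twice weekly. Body weight was expressed as percent change at day 41 versus starting weight and analysed by one-way ANOVA, n = 8.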

CCRF-CEM = test: Growth inhibition of human CCRF-CEM cells incubated for 48 hrs by sulforhodamine B assay; format: functional
HL-60(TB) = test: Growth inhibition of human HL-60(TB) cells incubated for 48 hrs by sulforhodamine B assay; format: functional
K562 = test: Growth inhibition of human K562 cells incubated for 48 hrs by sulforhodamine B assay; format: functional
MOLT-4 = test: Growth inhibition of human MOLT-4 cells incubated for 48 hrs by sulforhodamine B assay; format: functional
RPMI-8226 = test: Growth inhibition of human RPMI-8226 cells incubated for 48 hrs by sulforhodamine B assay; format: functional
SR = test: Growth inhibition of human SR cells incubated for 48 hrs by sulforhodamine B assay; format: functional
A549 = test: Growth inhibition of human A549 cells incubated for 48 hrs by sulforhodamine B assay; format: functional
EKVX = test: Growth inhibition of human EKVX cells incubated for 48 hrs by sulforhodamine B assay; format: functional
HOP-62 = test: Growth inhibition of human HOP-62 cells incubated for 48 hrs by sulforhodamine B assay; format: functional
HOP-92 = test: Growth inhibition of human HOP-92 cells incubated for 48 hrs by sulforhodamine B assay; format: functional
NCI-H226 = test: Growth inhibition of human NCI-H226 cells incubated for 48 hrs by sulforhodamine B assay; format: functional
NCI-H23 = test: Growth inhibition of human NCI-H23 cells incubated for 48 hrs by sulforhodamine B assay; format: functional
NCI-H322M = test: Growth inhibition of human NCI-H322M cells incubated for 48 hrs by sulforhodamine B assay; format: functional
NCI-H460 = test: Growth inhibition of human NCI-H460 cells incubated for 48 hrs by sulforhodamine B assay; format: functional
NCI-H522 = test: Growth inhibition of human NCI-H522 cells incubated for 48 hrs by sulforhodamine B assay; format: functional
COLO 205 = test: Growth inhibition of human COLO 205 cells incubated for 48 hrs by sulforhodamine B assay; format: functional
HCC 2998 = test: Growth inhibition of human HCC 2998 cells incubated for 48 hrs by sulforhodamine B assay; format: functional
HCT-116 = test: Growth inhibition of human HCT-116 cells incubated for 48 hrs by sulforhodamine B assay; format: functional
HCT-15 = test: Growth inhibition of human HCT-15 cells incubated for 48 hrs by sulforhodamine B assay; format: functional
HCT-29 = test: Growth inhibition of […] incubated for 48 hrs by sulforhodamine B assay; format: functional
KM12 = test: Growth inhibition of human KM12 cells incubated for 48 hrs by sulforhodamine B assay; format: functional
SW-620 = test: Growth inhibition of human SW-620 cells incubated for 48 hrs by sulforhodamine B assay; format: functional
SF-268 = test: Growth inhibition of human SF-268 cells incubated for 48 hrs by sulforhodamine B assay; format: functional
SF-295 = test: Growth inhibition of human SF-295 cells incubated for 48 hrs by sulforhodamine B assay; format: functional
SF-539 = test: Growth inhibition of human SF-539 cells incubated for 48 hrs by sulforhodamine B assay; format: functional
SNB-19 = test: Growth inhibition of human SNB-19 cells incubated for 48 hrs by sulforhodamine B assay; format: functional
SNB-75 = test: Growth inhibition of human SNB-75 cells incubated for 48 hrs by sulforhodamine B assay; format: functional
U-251 = test: Growth inhibition of human U-251 cells incubated for 48 hrs by sulforhodamine B assay; format: functional
LOX IMVI = test: Growth inhibition of human LOX IMVI cells incubated for 48 hrs by sulforhodamine B assay; format: functional
Malme-3M = test: Growth inhibition of human Malme-3M cells incubated for 48 hrs by sulforhodamine B assay; format: functional
M14 = test: Growth inhibition of human M14 cells incubated for 48 hrs by sulforhodamine B assay; format: functional
MDA-MB-435 = test: Growth inhibition of human MDA-MB-435 cells incubated for 48 hrs by sulforhodamine B assay; format: functional
SK-MEL-2 = test: Growth inhibition of human SK-MEL-2 cells incubated for 48 hrs by sulforhodamine B assay; format: functional
SK-MEL-28 = test: Growth inhibition of human SK-MEL-28 cells incubated for 48 hrs by sulforhodamine B assay; format: functional
SK-MEL-5 = test: Growth inhibition of human SK-MEL-5 cells incubated for 48 hrs by sulforhodamine B assay; format: functional
UACC-257 = test: Growth inhibition of human UACC-257 cells incubated for 48 hrs by sulforhodamine B assay; format: functional
UACC-62 = test: Growth inhibition of human UACC-62 cells incubated for 48 hrs by sulforhodamine B assay; format: functional
IGROV-1 = test: Growth inhibition of human IGROV-1 cells incubated for 48 hrs by sulforhodamine B assay; format: functional
OVCAR-3 = test: Growth inhibition of human OVCAR-3 cells incubated for 48 hrs by sulforhodamine B assay; format: functional
OVCAR-4 = test: Growth inhibition of human OVCAR-4 cells incubated for 48 hrs by sulforhodamine B assay; format: functional
OVCAR-5 = test: Growth inhibition of human OVCAR-5 cells incubated for 48 hrs by sulforhodamine B assay; format: functional
OVCAR-8 [12] = test: Growth inhibition of human OVCAR-8 cells incubated for 48 hrs by sulforhodamine B assay; format: functional
NCI/ADR-RES [13] = test: Growth inhibition of human NCI/ADR-RES cells incubated for 48 hrs by sulforhodamine B assay; format: functional
SK-OV-3 = test: Growth inhibition of human SK-OV-3 cells incubated for 48 hrs by sulforhodamine B assay; format: functional
786-0 = test: Growth inhibition of human 786-0 cells incubated for 48 hrs by sulforhodamine B assay; format: functional
A498 = test: Growth inhibition of human A498 cells incubated for 48 hrs by sulforhodamine B assay; format: functional
ACHN = test: Growth inhibition of human ACHN cells incubated for 48 hrs by sulforhodamine B assay; format: functional
CAKI-1 = test: Growth inhibition of human CAKI-1 cells incubated for 48 hrs by sulforhodamine B assay; format: functional
RXF 393 = test: Growth inhibition of human RXF 393 cells incubated for 48 hrs by sulforhodamine B assay; format: functional
SN12C = test: Growth inhibition of human SN12C cells incubated for 48 hrs by sulforhodamine B assay; format: functional
TK-10 = test: Growth inhibition of human TK-10 cells incubated for 48 hrs by sulforhodamine B assay; format: functional
UO-31 = test: Growth inhibition of human UO-31 cells incubated for 48 hrs by sulforhodamine B assay; format: functional
PC-3 = test: Growth inhibition of human PC-3 cells incubated for 48 hrs by sulforhodamine B assay; format: functional
DU-145 = test: Growth inhibition of human DU-145 cells incubated for 48 hrs by sulforhodamine B assay; format: functional
MCF7 [14] = test: Growth inhibition of human MCF7 cells incubated for 48 hrs by sulforhodamine B assay; format: functional
MDA-MB-231 = test: Growth inhibition of human MDA-MB-231 cells incubated for 48 hrs by sulforhodamine B assay; format: functional
Hs-578T = test: Growth inhibition of human HS-578T cells incubated for 48 hrs by sulforhodamine B assay; format: functional
BT-549 = test: Growth inhibition of human BT-549 cells incubated for 48 hrs by sulforhodamine B assay; format: functional
T47D = test: Growth inhibition of human T47D cells incubated for 48 hrs by sulforhodamine B assay; format: functional
MDA-MB-468 = test: Growth inhibition of human MDA-MB-468 cells incubated for 48 hrs by sulforhodamine B assay; format: functional
[15] = Resistance ratio of IC50 for antiproliferative activity against human NCI/ADR-RES cells expressing Pgp to IC50 for antiproliferative activity against human OVCAR-8 cells; format: functional
In short: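 Resistance ratio: IC50 in Pgp-overexpressing NCI/ADR-RES cells divided by IC50 in parental OVCAR-8 cells.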

## COc1ccc2c(c1)CCCN2c1nc(C)nc2c(Cc3ccccc3)c[nH]c12
Tubulin (Homo sapiens) [1]
  inhibition: 43%

## COc1ccc(Nc2nc(C)nc3cc[nH]c23)cc1
Tubulin (Homo sapiens) [1]
  inhibition: 0%

## COc1ccc(N(C)c2nc(Cl)nc3cnn(C)c23)cc1
Tubulin (Homo sapiens) [1]
  inhibition: 94%
Tubulin (Homo sapiens) [2]
  inhibition: 68%
Tubulin
  IC50: 450 nM
MCF7 [3]
  EC50: 2 nM
MCF7 [4]
  EC50: 3.3 nM
[5]
  Ratio EC50: 1.1
MCF7 [6]
  Ratio EC50: 100
MCF7 [7]
  Ratio EC50: 600
OVCAR-8 [8]
  IC50: 9 nM
NCI/ADR-RES [9]
  IC50: 5 nM
MCF7 [10]
  TGI: Active
[11]
  Activity: Non-Toxic
CCRF-CEM
  GI50: 9.96 nM
HL-60(TB)
  GI50: 11.2 nM
K562
  GI50: 6.46 nM
MOLT-4
  GI50: 19.9 nM
RPMI-8226
  GI50: 15.3 nM
SR
  GI50: 9.64 nM
A549
  GI50: 12.7 nM
EKVX
  GI50: 15.5 nM
HOP-62
  GI50: 15.4 nM
HOP-92
  GI50: 16 nM
NCI-H226
  GI50: 9.49 nM
NCI-H23
  GI50: 11.9 nM
NCI-H322M
  GI50: 14.1 nM
NCI-H460
  GI50: 4.52 nM
NCI-H522
  GI50: 14.4 nM
COLO 205
  GI50: 9.78 nM
HCC 2998
  GI50: 23.6 nM
HCT-116
  GI50: 9.07 nM
HCT-15
  GI50: 5.14 nM
HCT-29
  GI50: 7.6 nM
KM12
  GI50: 10.8 nM
SW-620
  GI50: 6.67 nM
SF-268
  GI50: 12.2 nM
SF-295
  GI50: 11.4 nM
SF-539
  GI50: 8.76 nM
SNB-19
  GI50: 13.9 nM
SNB-75
  GI50: 10.8 nM
U-251
  GI50: 7.97 nM
LOX IMVI
  GI50: 8.53 nM
Malme-3M
  GI50: 12.1 nM
M14
  GI50: 10.6 nM
MDA-MB-435
  GI50: 3.9 nM
SK-MEL-2
  GI50: 21 nM
SK-MEL-28
  GI50: 17 nM
SK-MEL-5
  GI50: 14.6 nM
UACC-257
  GI50: 22.7 nM
UACC-62
  GI50: 15.9 nM
IGROV-1
  GI50: 13.3 nM
OVCAR-3
  GI50: 6.37 nM
OVCAR-4
  GI50: 12.9 nM
OVCAR-5
  GI50: 11.8 nM
OVCAR-8 [12]
  GI50: 14.7 nM
NCI/ADR-RES [13]
  GI50: 8.24 nM
SK-OV-3
  GI50: 13.9 nM
786-0
  GI50: 13.2 nM
A498
  GI50: 13.4 nM
ACHN
  GI50: 8.4 nM
CAKI-1
  GI50: 15.7 nM
RXF 393
  GI50: 8.75 nM
SN12C
  GI50: 15.8 nM
TK-10
  GI50: 16.3 nM
UO-31
  GI50: 10 nM
PC-3
  GI50: 10.7 nM
DU-145
  GI50: 8.89 nM
MCF7 [14]
  GI50: 10.8 nM
MDA-MB-231
  GI50: 14.3 nM
Hs-578T
  GI50: 11.2 nM
BT-549
  GI50: 24.1 nM
T47D
  GI50: 16.4 nM
MDA-MB-468
  GI50: 9.09 nM
[15]
  Ratio IC50: 0.55

## COc1ccc(Nc2nc(Cl)nc3cnn(C)c23)cc1
Tubulin (Homo sapiens) [1]
  inhibition: 7.1%
Tubulin
  IC50: > 20000 nM
OVCAR-8 [8]
  IC50: > 5000 nM
NCI/ADR-RES [9]
  IC50: > 5000 nM

From ChEMBL document CHEMBL4813982, “Novel pyrazolo[4,3-d]pyrimidine microtubule targeting agents (MTAs): Synthesis, structure-activity relationship, in vitro and in vivo evaluation as antitumor agents” (Bioorg Med Chem Lett, 2021)
